Screening results as filed in PubChem BioAssay.
CHOP inh: blocks CHOP induction under ER stress; CHO-K1 CHOP-promoter luciferase, tunicamycin-induced, 15-18 h; actives 3.8% (n = 220,000); inhibition, % at 10 µM;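 active means compounds that reduced the stress-induced luciferase reporter signal by more than about 70% of percent inhibition, limit read from the data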;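 further: 0% = tunicamycin plus vehicle and 100% = wells without tunicamycin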
UPR XBP1 act: adaptive UPR (XBP1) activation. CHO-XBP1 luciferase reporter, IRE1-XBP1 UPR activation, luminescence; percent of tunicamycin response, DMSO as zero. activation, % at 20 µM. actives 0.33% (n = 330,000). AID 463104;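 active means versus positive control, 20 µM dose yields 30% or more activation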;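 further: 100% = tunicamycin at 10 µg/mL and 0% = DMSO only wells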
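Material – CHO cell line with stable XBP1 luciferase reporter · Buffer or medium – F12 plus 10% FBS · Compound – single point, 20 µM final compound, 1% DMSO · Schedule – 16-18 h cell attachment at 37 °C, then 6 h compound exposure · Signal – Steady-Glo luminescence read · Benchmarks – high control tunicamycin 10 µg/mL final, low control DMSO vehicle only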
PvdQ inh: blocks Pseudomonas aeruginosa PvdQ acylase activity | inhibition, % at 10 µM | AID 488965 | purified PvdQ acylase, fluorescence plate reader | actives 0.063% (n = 340,000); in the data active means inhibition above about 30%, passing the limit was not always enough;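 further: 0% = vehicle neutral wells and 100% = reference inhibitor wells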
UPR CHOP act: activators of apoptotic arm of unfolded protein response (CHOP); CHO-CHOP luciferase reporter, UPR activation, luminescence; percent of tunicamycin response over DMSO baseline; activation, % at 10 µM; actives 0.34% (n = 330,000); AID 449763;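 active means at 10 µM dose, activation of 40% or more, normalized to positive control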;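 further: 100% = tunicamycin at 10 µg/mL and 0% = DMSO alone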
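Test system: CHO CHOP reporter cells. Input: 500 CHO-CHOP cells per well. Medium: F12 with 10% FBS. Technique: luciferase luminescence. Measure: percent activation relative to tunicamycin control. Dosing: 10 µM compound, 0.5% DMSO. Timing: 16-18 h cell attachment, then 6 h compound exposure, 37 °C.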
CHOP confirm: confirmation of CHOP induction inhibitors | shares compounds with CHOP inh | CHO-CHOP promoter luciferase reporter, tunicamycin-induced, luminescence | inhibition, % at 10 µM | actives 45% (n = 2,100) | AID 504437;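 active means mean of three repeat readings of reporter signal inhibition above a set limit, cut at about 70% in these data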;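 further: 0% = tunicamycin plus vehicle and 100% = wells lacking tunicamycin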
* = called active by the depositor; nt = not tested or not shown. This is one part of a sample in which hits are shown more often than they occur.

SMILES	CHOP inh	UPR XBP1 act	PvdQ inh	UPR CHOP act	CHOP confirm
Cc1ccc(C(=O)ONc2ccc(N=NC(=O)c3ccccc3O)cc2)cc1	103.2*	-0.9	-12.1	-1.0	21.9
O=c1[nH][nH]c(-c2ccccc2)c1C=Nc1ccccc1Cl	-24.0	-1.5	-10.9	1.6	nt
CCCCCCCCNC(C)C(O)c1ccc(SC(C)C)cc1 (centres undefined)	108.5*	-3.8	-10.4	4.9	128.4*
Cc1ccc(NC(=O)c2nc[nH]c2C(=O)N[C@@H](C)C(=O)OC(C)(C)C)cc1	96.6*	-1.6	-22.7	-0.5	78.2*
CCOC(=O)c1c(-c2ccccc2)oc2ccc(O)c(CN3CCOCC3)c12	109.3*	-1.8	6.6	-0.6	95.8*
Cc1ccc(O)c(-c2cc(-c3cccc(F)c3)n[nH]2)c1	102.3*	3.8	-16.8	4.1	11.7
COc1cc(COC(=O)c2cnc(C)cn2)c(OC)cc1Br	nt	-5.0	6.0	-0.2	nt
COC(=O)N/N=C/c1ccc(-c2cc(Cl)ccc2Cl)o1	-31.8	-1.9	3.7	-0.2	nt
Cc1cc(C)cc(OCC(=O)OCC(=O)Nc2cc(S(=O)(=O)N3CCOCC3)ccc2Cl)c1	nt	0.4	4.0	0.6	nt
O=C1CCc2cc(S(=O)(=O)Nc3ccccc3)ccc2N1	nt	0.9	-19.3	1.8	nt
COc1ccc(CSc2nnc3[nH]c(=O)cc(N)n23)cc1	4.6	-4.4	7.9	-1.5	nt
CCOC(=O)c1c(C)oc2ccc(O)c(CN3CCCCC3)c12	0.6	-2.0	-6.0	-2.4	nt
Cc1cc(C)nc(SCc2ccc(C(=O)N/N=C/c3ccncc3)cc2)n1	-8.8	4.3	7.2	-1.4	nt
Cc1ccccc1OCC(=O)NNC(=O)c1ccc(-c2ccccc2)cc1	105.3*	-5.1	7.0	-0.7	19.1
C[C@@H]1CN([C@H](C)CO)C(=O)Cc2cc(NS(=O)(=O)c3ccc(F)cc3)ccc2O[C@H]1CN(C)Cc1ccc(C(=O)O)cc1	nt	-3.4	-12.9	0.8	nt
C=CCOc1ccc(/C=C2\SC(=Nc3cccnc3)NC2=O)cc1	101.1*	2.4	-13.5	0.3	-3.3
COc1ccc(-n2c(=S)[nH]c3cc(C(=O)Nc4ccccc4OC)ccc3c2=O)c(OC)c1	nt	-4.4	-3.5	-0.5	nt
CCCCCCNC(=O)CCc1nc2cccnc2n1Cc1ccc(OC)cc1	nt	-4.0	5.7	-0.3	nt
C=CCn1c(=O)c2ccc(C(=O)NCc3ccccc3)cc2n(Cc2cccc(Cl)c2)c1=O	18.2	-4.0	2.8	0.5	nt
O=C(Nc1cccc(Cl)c1)NC1(C(=O)NCc2cccs2)CCCCC1	104.0*	-2.8	1.2	-3.2	23.8
Cc1cccc2c1N(CCOc1ccc(C(C)(C)C)cc1)C(=O)C2=O	99.8*	3.0	-1.6	1.7	1.1
CN1C(=O)NC(c2ccccc2)C2=C1CN(c1ccc3ccccc3c1)C2=O (centres undefined)	96.3*	-4.1	-18.4	-1.4	14.6
CC(=O)C1=C(O)C(=O)N(c2cc(C(C)(C)C)on2)C1c1ccc(Br)cc1 (centres undefined)	-15.2	-0.3	-2.3	0.8	nt
COC(=O)C1=COC(C)C2CN3CCc4c([nH]c5cc(OC)c(OC)cc45)C3CC12 (centres undefined)	6.1	-1.5	-12.1	0.3	nt
CC(C)C(=O)N1CCN(c2ccc(NC(=O)c3ccc([N+](=O)[O-])o3)cc2Cl)CC1	15.7	nt	-7.6	nt	nt
SMILES	CHOP inh	UPR XBP1 act	PvdQ inh	UPR CHOP act	CHOP confirm
COC(=O)NNC(=O)c1ccc(Cl)cc1Cl	12.4	-1.1	-10.0	-1.3	nt
CS(=O)(=O)c1ccc(S(=O)CC(=O)OCc2ccccc2)c([N+](=O)[O-])c1 (centres undefined)	107.0*	nt	-6.4	nt	128.3*
CCC(=O)N1N=C(c2c(-c3ccccc3)c3cc(Cl)ccc3[nH]c2=O)CC1c1ccco1 (centres undefined)	103.2*	0.5	-7.0	1.9	116.4*
CCOCCCNc1ncnc2c1[nH]c1ccccc12	47.5	4.2	-7.3	1.3	nt
N#C/C(=C\c1ccc(N2CCOCC2)o1)c1ccccc1	37.1	0.7	10.9	1.8	nt
O=Nc1ccc(O)c2ncccc12	106.2*	-6.0	0.0	-1.3	108.3*
O=C(CNC1CCCCCC1)Nc1ccccc1N1CCCCC1	97.6*	0.0	11.0	-0.1	93.9*
COc1cc(CNCc2ccccn2)ccc1OCc1ccc(Cl)cc1Cl	98.1*	-2.3	1.9	-3.0	106.1*
O=C(NN1C(=O)NC2(CCCCC2)C1=O)c1ccc(Cl)s1	nt	1.4	-13.5	1.0	nt
O/N=C(\c1ccc(Cl)cc1Cl)c1ncc(C(F)(F)F)cc1Cl	106.9*	-0.7	-33.7	-3.3	111.3*
CN(CC(=O)Nc1ccccc1C(F)(F)F)C(=O)c1ccc(N2C(=O)CCC2=O)cc1	nt	-0.9	-4.4	1.3	nt
CCOc1cccc(CNc2ccc(O)cc2)c1OCc1ccc(Cl)cc1	109.2*	-1.7	-8.7	1.4	48.4
N#Cc1c(-c2cccc(Br)c2)cc(-c2cccnc2)nc1N	104.0*	4.2	-12.6	1.6	49.4
COc1ccccc1NC(=O)COC(=O)/C=C/c1cccs1	nt	-0.3	1.0	-0.4	nt
O=C(N/N=C/c1ccc([N+](=O)[O-])s1)c1cccc(Br)c1	97.3*	1.0	-16.7	-1.6	61.2
CCc1cccc(C)c1NC(=O)CSc1nc(-c2ccccc2F)nc2nc[nH]c12	108.0*	-0.1	-21.3	-1.5	56.1
CC(C)(C)c1ccc(OCC(O)CN(CCO)CC(O)Cn2ccc3ccccc32)cc1 (centres undefined)	103.4*	-3.4	-10.9	-1.7	4.5
CCN(CC)CCOc1ccc(/C(=C(/Cl)c2ccccc2)c2ccccc2)cc1	98.6*	-0.2	-9.9	1.9	7.3
O=C(/C=C/c1cccc(C(F)(F)F)c1)Nc1cccc(C(F)(F)F)c1	96.8*	5.9	-3.6	4.9	100.0*
CCOc1cc(C2c3c(oc4ccccc4c3=O)C(=O)N2c2nccs2)ccc1O (centres undefined)	104.2*	2.8	-9.5	-1.2	-1.3
Cc1cc(C)c2nc(C(F)(F)F)c(C#N)c(N)c2c1	106.5*	-1.4	10.3	1.1	116.3*
Cc1ccc(S(=O)(=O)N2CCN(C(=O)Cc3ccc4c(c3)OCCO4)CC2)cc1C	12.2	-1.0	0.5	3.1	nt
CCCc1cc(C(=O)N(C2CCCCC2)C2CCCCC2)no1	99.5*	-1.7	-14.3	0.2	89.0*
Cc1ccc(N2CC(C(=O)OCC(=O)c3ccc([N+](=O)[O-])cc3)CC2=O)cc1 (centres undefined)	nt	-0.3	15.1	1.3	nt
Cc1ccc(S(=O)(=O)N(C)c2ccc(OCC(=O)NCC3(N(C)C)CCCCC3)cc2)cc1	nt	-2.1	-19.7	1.0	nt
CCOc1ccc(-n2nc(C(=O)NC3CCCCC3)c3ccccc3c2=O)cc1	nt	-2.0	-14.7	0.0	nt
COc1ccc(Nc2nc(N)c([N+](=O)[O-])c(NCc3ccccc3)n2)cc1	15.4	8.0	5.5	3.0	nt
COc1ccc(/C=C2/C(=O)ON=C2c2ccccc2)cc1OC	105.2*	2.4	12.4	5.1	103.8*
COc1cc(NC(=O)Cn2c(C)cc3ccccc3c2=O)cc(OC)c1OC	96.8*	-3.5	-5.1	-2.5	19.8
